Laboratory results published in ChEMBL document CHEMBL1156908, “Characterization of tunable piperidine and piperazine carbamates as inhibitors of endocannabinoid hydrolases” (J Med Chem, 2010).

Columns and labels:
[1] = biological target: T1, Fatty-acid amide hydrolase 1 (Mus musculus, UniProt O08914); assay: Inhibition of FAAH in mouse brain membrane; type: cell membranes
T1 sequence (O08914 whole entry): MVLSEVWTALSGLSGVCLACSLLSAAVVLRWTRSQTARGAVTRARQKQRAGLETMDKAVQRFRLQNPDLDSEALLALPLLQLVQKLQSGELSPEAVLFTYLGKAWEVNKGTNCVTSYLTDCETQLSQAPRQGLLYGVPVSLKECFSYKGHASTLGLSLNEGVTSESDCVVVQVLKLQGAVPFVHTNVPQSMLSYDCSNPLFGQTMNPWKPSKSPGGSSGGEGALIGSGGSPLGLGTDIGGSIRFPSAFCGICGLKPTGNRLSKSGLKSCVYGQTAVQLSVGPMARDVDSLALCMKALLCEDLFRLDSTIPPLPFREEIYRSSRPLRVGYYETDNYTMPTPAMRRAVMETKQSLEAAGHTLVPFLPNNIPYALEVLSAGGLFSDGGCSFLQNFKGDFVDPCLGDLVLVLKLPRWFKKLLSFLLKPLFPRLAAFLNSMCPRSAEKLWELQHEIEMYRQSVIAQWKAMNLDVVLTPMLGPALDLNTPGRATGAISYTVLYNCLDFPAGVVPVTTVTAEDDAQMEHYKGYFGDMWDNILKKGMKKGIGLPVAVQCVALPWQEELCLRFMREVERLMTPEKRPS
Summary of the method: (§1)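 Mouse brain membrane fraction (Dounce homogenized in PBS pH 7.5, 1,400 × g debris spin, 64,000 × g 45 min pellet, resuspended) at 1 mg/ml in PBS. Inhibitor preincubated 30 min at 37°C, then FP-rhodamine 1 μM final for 30 min at 25°C. SDS-PAGE with in-gel fluorescence scanning. IC50 from fitted integrated band intensities, mean of at least triplicates.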

Monoglyceride lipase = biological target: T2, Monoglyceride lipase (Mus musculus, UniProt O35678); assay: Inhibition of MAGL in mouse brain membrane; type: cell membranes; summary of the method: as §1
T2 sequence (O35678 whole entry): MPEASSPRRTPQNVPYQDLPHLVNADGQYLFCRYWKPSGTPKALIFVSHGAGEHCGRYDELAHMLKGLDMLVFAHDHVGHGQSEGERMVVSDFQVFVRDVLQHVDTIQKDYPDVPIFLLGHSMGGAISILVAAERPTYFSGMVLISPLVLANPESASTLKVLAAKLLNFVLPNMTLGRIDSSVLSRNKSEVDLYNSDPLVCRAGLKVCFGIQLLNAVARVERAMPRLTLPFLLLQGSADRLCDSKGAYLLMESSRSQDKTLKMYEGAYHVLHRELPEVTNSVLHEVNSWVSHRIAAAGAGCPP

[2] = biological target: T3, Monoacylglycerol lipase ABHD6 (Mus musculus, UniProt Q8R2Y0); assay: Inhibition of ABHD6 in mouse brain membrane; type: cell membranes; summary of the method: as §1
T3 sequence (Q8R2Y0 whole entry): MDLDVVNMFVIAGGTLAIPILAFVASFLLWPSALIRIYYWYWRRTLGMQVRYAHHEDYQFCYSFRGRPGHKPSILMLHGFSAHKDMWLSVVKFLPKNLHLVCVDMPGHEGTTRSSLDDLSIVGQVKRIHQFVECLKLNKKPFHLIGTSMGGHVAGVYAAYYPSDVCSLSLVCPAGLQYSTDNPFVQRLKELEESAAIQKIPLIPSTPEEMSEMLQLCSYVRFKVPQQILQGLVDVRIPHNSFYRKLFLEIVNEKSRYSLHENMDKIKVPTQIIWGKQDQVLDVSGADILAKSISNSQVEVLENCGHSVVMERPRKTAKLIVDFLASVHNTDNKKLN

Mus musculus = species: Mus musculus; assay: Selectivity ratio of IC50 for mouse FAAH to IC50 for mouse MAGL
Summary of the method: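 Competitive ABPP on mouse brain membrane proteome (Dounce-homogenized in PBS pH 7.5, 64,000 × g pellet, resuspended), diluted to 1 mg/ml in PBS. Inhibitor preincubated 30 min at 37°C, then FP-rhodamine 1 μM final for 30 min at 25°C. SDS-PAGE and in-gel fluorescence scanning. IC50s for FAAH and MAGL come from integrated band intensities, means of ≥3 runs; the ratio is taken from these.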

[3] = biological target: T4, Patatin-like phospholipase domain-containing protein 6 (Mus musculus, UniProt Q3TRM4); assay: Inhibition of NTE in mouse brain membrane; type: cell membranes; summary of the method: as §1
T4 sequence (Q3TRM4 whole entry): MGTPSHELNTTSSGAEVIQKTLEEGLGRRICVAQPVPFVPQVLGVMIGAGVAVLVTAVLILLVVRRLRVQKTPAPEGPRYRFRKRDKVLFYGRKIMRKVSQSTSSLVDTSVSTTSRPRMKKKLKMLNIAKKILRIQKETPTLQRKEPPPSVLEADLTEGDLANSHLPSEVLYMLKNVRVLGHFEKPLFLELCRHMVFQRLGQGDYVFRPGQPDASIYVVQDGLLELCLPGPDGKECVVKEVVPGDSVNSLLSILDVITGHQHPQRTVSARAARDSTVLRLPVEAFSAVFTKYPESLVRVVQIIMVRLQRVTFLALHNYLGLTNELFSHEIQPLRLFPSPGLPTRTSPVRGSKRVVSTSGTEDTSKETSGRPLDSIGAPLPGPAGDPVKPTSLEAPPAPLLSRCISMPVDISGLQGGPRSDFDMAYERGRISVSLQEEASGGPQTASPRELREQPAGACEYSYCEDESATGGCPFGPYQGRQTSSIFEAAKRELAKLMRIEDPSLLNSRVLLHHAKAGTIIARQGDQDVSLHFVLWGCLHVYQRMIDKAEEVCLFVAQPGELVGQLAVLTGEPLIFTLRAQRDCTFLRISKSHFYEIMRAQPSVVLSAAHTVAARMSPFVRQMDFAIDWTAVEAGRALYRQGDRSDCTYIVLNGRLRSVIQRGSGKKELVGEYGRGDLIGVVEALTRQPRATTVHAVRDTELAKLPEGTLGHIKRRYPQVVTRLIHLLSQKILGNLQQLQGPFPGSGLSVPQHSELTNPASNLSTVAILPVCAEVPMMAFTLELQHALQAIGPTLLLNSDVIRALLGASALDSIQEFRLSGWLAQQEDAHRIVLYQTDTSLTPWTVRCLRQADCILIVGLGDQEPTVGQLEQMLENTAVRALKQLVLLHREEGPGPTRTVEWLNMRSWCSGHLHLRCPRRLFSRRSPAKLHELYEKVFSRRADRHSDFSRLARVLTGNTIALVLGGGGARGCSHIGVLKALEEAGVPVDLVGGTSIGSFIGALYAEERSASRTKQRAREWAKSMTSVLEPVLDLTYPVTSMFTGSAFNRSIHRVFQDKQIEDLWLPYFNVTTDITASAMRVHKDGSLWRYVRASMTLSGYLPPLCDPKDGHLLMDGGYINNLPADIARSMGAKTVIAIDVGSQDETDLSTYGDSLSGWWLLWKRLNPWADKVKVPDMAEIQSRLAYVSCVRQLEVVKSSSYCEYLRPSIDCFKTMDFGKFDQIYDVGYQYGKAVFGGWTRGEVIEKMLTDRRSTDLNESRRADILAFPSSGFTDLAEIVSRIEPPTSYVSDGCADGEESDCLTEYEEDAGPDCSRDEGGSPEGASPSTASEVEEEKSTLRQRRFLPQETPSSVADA

[4] = biological target: T5, Patatin-like phospholipase domain-containing protein 6 (Mus musculus) (UniProt Q3TRM4); assay: Inhibition of NTE in mouse brain membrane at 100 uM; type: cell membranes
T5 sequence (whole entry): T4 sequence (Q3TRM4 whole entry)
Summary of the method: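 Competitive ABPP on mouse brain membrane proteome at 1 mg/ml in PBS. Inhibitor at 100 μM for 30 min at 37°C, then FP-rhodamine 1 μM final for 30 min at 25°C. SDS-PAGE and in-gel fluorescence scanning. Percent loss of NTE band labeling.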

Structure (SMILES)	IC50 [1]	IC50 (Monoglyceride lipase)	IC50 [2]	Ratio IC50 (Mus musculus)	IC50 [3]	inhibition [4]
COc1ccc(C(O)(c2ccc(OC)c(OC)c2)C2CCN(C(=O)Oc3ccc([N+](=O)[O-])cc3)CC2)cc1OC	> 50 µM	1300 nM	6960 nM	–	–	–
COc1ccc(C(O)(c2ccc(OC)cc2)C2CCN(C(=O)Oc3ccc([N+](=O)[O-])cc3)C2)cc1 (stereo not given)	> 50 µM	> 50000 nM	> 50000 nM	–	–	–
O=C(Oc1ccc([N+](=O)[O-])cc1)N1CCN(C(c2ccc(F)cc2)c2ccc(F)cc2)CC1	5.41 µM	200 nM	900 nM	27	–	–
COc1ccccc1C(O)(c1ccccc1OC)C1CCN(C(=O)Oc2ccc([N+](=O)[O-])cc2)CC1	15.1 µM	510 nM	1100 nM	–	–	–
O=C(Oc1ccc([N+](=O)[O-])cc1)N1CCC(C(O)(c2ccc3ccccc3c2)c2ccc3ccccc3c2)CC1	4.69 µM	810 nM	3430 nM	6	–	–
O=C(Oc1ccc([N+](=O)[O-])cc1)N1CCN(Cc2ccc3ccccc3n2)CC1	1.04 µM	80 nM	490 nM	–	910 nM	–
O=C(Oc1ccc([N+](=O)[O-])cc1)N1CCN(Cc2ccc(-c3ccccc3)s2)CC1	0.04 µM	50 nM	220 nM	–	80 nM	–
O=C(Oc1ccc([N+](=O)[O-])cc1)N1CCN(Cc2ccc(-c3ccccc3)cc2)CC1	4.6 µM	15 nM	1650 nM	–	4270 nM	–
O=C(Oc1ccc([N+](=O)[O-])cc1)N1CCN(Cc2cc(Br)ccc2O)CC1	0.72 µM	90 nM	130 nM	–	3240 nM	73%
COc1ccc(C(O)(c2ccc(OC)cc2)C2CCN(C(=O)Oc3ccc([N+](=O)[O-])cc3)CC2)cc1	2.66 µM	40 nM	2110 nM	68	–	–
COc1cc(OCc2ccccc2)ccc1CN1CCN(C(=O)Oc2ccc([N+](=O)[O-])cc2)CC1	0.93 µM	90 nM	310 nM	–	420 nM	–
O=C(Oc1ccc([N+](=O)[O-])cc1)N1CCN(Cc2cc(-c3ccccc3)cs2)CC1	0.28 µM	10 nM	1000 nM	–	890 nM	–
O=C(Oc1ccc([N+](=O)[O-])cc1)N1CCC2(CC1)OC2(c1ccccc1)c1ccccc1	5.85 µM	200 nM	380 nM	29	–	–
O=C(Oc1ccc([N+](=O)[O-])cc1)N1CCC(C(O)(c2ccc3c(c2)OCO3)c2ccc3c(c2)OCO3)CC1	–	–	3270 nM	–	–	–
COc1ccc(CN2CCN(C(=O)Oc3ccc([N+](=O)[O-])cc3)CC2)cc1	1.05 µM	1530 nM	1270 nM	–	480 nM	–
O=C(Oc1ccc([N+](=O)[O-])cc1)N1CCN(Cc2ccc3ccccc3c2)CC1	0.38 µM	70 nM	150 nM	–	1100 nM	–
O=C(Oc1ccc([N+](=O)[O-])cc1)N1CCN(Cc2ccccc2)CC1	0.93 µM	900 nM	740 nM	–	610 nM	–
CN(C)c1ccc(C(O)(c2ccc(N(C)C)cc2)C2CCN(C(=O)Oc3ccc([N+](=O)[O-])cc3)CC2)cc1	10.5 µM	2120 nM	1020 nM	5	–	–
COc1cccc(C(O)(c2cccc(OC)c2)C2CCN(C(=O)Oc3ccc([N+](=O)[O-])cc3)CC2)c1	5.83 µM	560 nM	460 nM	10	–	–
O=C(Oc1ccc([N+](=O)[O-])cc1)N1CCN(Cc2ccc(-c3ccccc3)o2)CC1	0.02 µM	90 nM	220 nM	–	250 nM	–
CN(CCC(c1ccccc1)c1ccccc1)C(=O)Oc1ccc([N+](=O)[O-])cc1	> 50 µM	> 50000 nM	> 50000 nM	–	–	–
O=C(Oc1ccc([N+](=O)[O-])cc1)N1CCC(C(O)(c2ccccc2)c2ccccc2)CC1	4.34 µM	690 nM	1100 nM	6	–	–
O=C(Oc1ccc([N+](=O)[O-])cc1)N1CCC(C(O)(c2ccc(Cl)cc2)c2ccc(Cl)cc2)CC1	3.36 µM	1100 nM	180 nM	3	–	–
COc1ccc(C(c2ccc(OC)cc2)C2CCN(C(=O)Oc3ccc([N+](=O)[O-])cc3)CC2)cc1	40.1 µM	73 nM	550 nM	549	–	–
CN(C(=O)Oc1ccc([N+](=O)[O-])cc1)C(c1ccccc1)c1ccccc1	> 50 µM	> 50000 nM	> 50000 nM	–	–	–
O=C(Oc1ccc([N+](=O)[O-])cc1)N1CCN(Cc2ccccc2-c2ccccc2)CC1	3.57 µM	670 nM	2860 nM	–	330 nM	–
O=C(Oc1ccc([N+](=O)[O-])cc1)N1CCC(=C(c2ccccc2)c2ccccc2)CC1	3.5 µM	1390 nM	1300 nM	3	–	–
O=C(Oc1ccc([N+](=O)[O-])cc1)N1CCN(C2c3ccccc3Oc3ccccc32)CC1	9 µM	6120 nM	2120 nM	2	–	–
